S1P2 antag = antagonists of human S1P2 receptor. O95136. cell-based S1P2 antagonist assay, inhibition at 5 uM. inhibition, % at 5 µM. actives 0.21% (n = 97,000). AID 736; in the data active = inhibition above about 45%;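 also: CRE beta-lactamase reporter cells expressing human S1P2 stimulated with S1P; 0% = agonist at EC80 alone and 100% = agonist plus reference antagonist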
Target sequence (O95136 whole entry, looked up): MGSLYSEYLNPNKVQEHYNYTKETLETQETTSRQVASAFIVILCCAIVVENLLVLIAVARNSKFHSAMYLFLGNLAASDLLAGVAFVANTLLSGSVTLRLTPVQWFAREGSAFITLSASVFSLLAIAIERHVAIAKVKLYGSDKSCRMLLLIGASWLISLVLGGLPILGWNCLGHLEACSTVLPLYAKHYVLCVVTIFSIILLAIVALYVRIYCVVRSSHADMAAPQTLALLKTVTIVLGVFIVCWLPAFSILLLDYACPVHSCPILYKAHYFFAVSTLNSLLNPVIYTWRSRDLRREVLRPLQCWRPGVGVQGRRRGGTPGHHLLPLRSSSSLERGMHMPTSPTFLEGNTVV
Rev-RRE block = HIV Rev-RRE protein-RNA interaction inhibition. Rev peptide-RRE RNA binding, FRET. P05866. inhibition, % at 8 µM. actives 0.79% (n = 97,000);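 active = inhibition above the screen-wide mean plus 3 SD, cut at about 35% in these data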;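 also: 0% = median DMSO wells and 100% = median Neomycin B control wells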
Target sequence (P05866 whole entry, looked up): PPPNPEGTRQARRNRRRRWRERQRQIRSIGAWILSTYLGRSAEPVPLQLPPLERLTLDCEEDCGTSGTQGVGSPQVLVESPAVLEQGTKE
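Test system – labelled RRE RNA duplex and labelled Rev peptide · Signal – fluorescein-to-Cy5 FRET, 480 nm excitation · Evaluation – % inhibition of FRET ratio versus controls · Benchmarks – DMSO low control, neomycin B high control · Incubation – 5 min RNA-compound premix plus 15 min binding step, 25 °C · Medium – HEPES pH 7.5 salt buffer with EDTA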
S1P2 agonist = S1P2 (human) receptor agonism; S1P2-expressing cell line, agonist reporter read-out; activation, % at 4.5 µM; actives 0.46% (n = 97,000); AID 729; in the data active = activation above about 16%;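 also: 0% = vehicle low control and 100% = maximal reference agonist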
GALR2 agonist = agonists of human galanin receptor 2 (GALR2); activation, % (no concentration beside the values); actives 0.48% (n = 140,000); AID 803; GALR2-expressing cells, agonist activation read-out; O43603; in the data active = activation above about 5%, passing the limit was not always enough;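 also: 0% = vehicle buffer wells and 100% = reference agonist at full effect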
GALR2 blocker = GALR2 (human) receptor antagonism; O43603; GALR2-expressing cells, antagonist mode; inhibition, % at 4 µM; actives 0.39% (n = 140,000);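 also: cells stimulated with galanin 1-16 at roughly its EC80; 0% = agonist challenge control and 100% = basal control without agonist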
GALR2 ant conf = GALR2 (human) antagonism confirmed | shares compounds with GALR2 blocker | GALR2-expressing cells, antagonist mode, inhibition | inhibition, % at 4 µM | actives 60% (n = 480);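 also: cells stimulated with galanin at about its EC80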
BLA inh counter = inhibits beta-lactamase reporter in GALR2 antagonist counterscreen; inhibition, % at 4.2 µM; shares compounds with GALR2 blocker; CHO NFAT-BLA reporter, beta-lactamase FRET, thapsigargin-stimulated; actives 36% (n = 480);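 active = inhibition above the mean inhibition across tested compounds plus 3 SD, cut at about 27% in these data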;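 also: 0% = 500 nM thapsigargin stimulated wells and 100% = unstimulated BSA only wells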
The depositor's hits bear a star; · = no result given; [ ] = remark or other dose. An excerpt weighted towards active compounds, which were near 1.6% of everything screened. Rule as the data show it, unless noted: active = inhibition above about 27%; inactive = the rest.

SMILES	S1P2 antag	Rev-RRE block	S1P2 agonist	GALR2 agonist	GALR2 blocker	GALR2 ant conf	BLA inh counter
COc1cccc(C(=O)Nc2ccc(S(=O)(=O)NCc3ccco3)cc2)c1	·	·	·	-0.1	28.8*	14.7	12.4
CCOc1cc(-c2nc(-c3ccncc3)no2)cc(OCC)c1OCC	2.5	4.9	-8.1	-4.6	35.3*	2.1	6.0
Cc1c(/C=N/n2cnnc2)c2ccccc2n1CCOc1ccc(Cl)cc1	-16.9	3.2	-3.5	1.5	2.1	·	·
CCOC(=O)C1=C(CSc2nc(-c3ccccc3)ccc2C#N)OC(N)=C(C#N)C1c1cccnc1 (stereo unspecified)	5.8	36.6*	-7.6	-1.1	28.6*	29.7*	17.0
CCC1=NN2C(=N)/C(=C/c3c(C)nn(-c4ccccc4)c3Cl)C(=O)N=C2S1	·	·	·	-1.4	-7.5	·	·
O=C(OCn1ncc(Br)c(Br)c1=O)c1c(F)cccc1F	69.0*	2.4	-6.9	-5.2	96.5*	94.2*	98.4*
Cc1ccccc1NC(NC(=O)OCCn1c([N+](=O)[O-])cnc1C)C(Cl)(Cl)Cl (stereo unspecified)	·	·	·	-1.7	0.0	·	·
CC1C/C(=C\c2cccnc2)C(=O)/C(=C/c2cccnc2)C1 (stereo unspecified)	·	·	·	-0.6	36.0*	43.8*	20.3
CCCCN(C)CC(O)Cn1cc(/C=C/C(=O)c2cccs2)c2ccccc21 (stereo unspecified)	·	·	·	1.2	50.1*	29.4*	43.1*
CCCCCCc1cc2cc(C(=O)Nc3cccc(OC)c3)c(=O)oc2cc1O	·	·	·	0.4	-8.1	·	·
CN(C)c1ccc(C(=O)c2ccc(N(C)C)c3ccccc23)cc1	3.7	5.8	4.0	0.6	30.4*	32.9*	64.1*
O=C1NC(c2ccccc2)C(C(=O)c2cccs2)C(O)(C(F)(F)F)N1 (stereo unspecified)	10.2	5.7	-2.5	-3.5	33.1*	9.1	-0.1
Cn1c(=O)c(NCCc2ccccc2)c2c3c(cccc31)C(=O)c1ccccc1-2	28.5	140.4*[fluorescence artefact?]	-4.0	0.7	40.4*	38.3*	41.9*
CC(=O)c1c(C)[nH]c(C(=O)OCCCCN2C(=O)c3ccccc3C2=O)c1C	63.1*	10.4	-2.2	-0.3	32.2*	38.7*	6.6
Oc1ccccc1/C=N/Nc1ccccc1	·	·	·	-1.2	29.5*	37.8*	12.9
Cc1ccc(S(=O)(=O)CC2CSc3nc4ccccc4n32)cc1 (stereo unspecified)	58.0*	-3.5	-4.8	-1.3	36.3*	29.1*	7.1
CCc1ccc2[nH]c(=O)c(CN(Cc3ccccc3)C(=O)Nc3ccccc3OC)cc2c1	-3.1	5.1	-3.8	-1.2	-4.0	·	·
COc1ccccc1NC(=O)c1[nH]c(C)c(C(C)=O)c1C	6.7	3.2	-5.4	-1.8	28.4*	33.0*	10.3
COc1ccc(Nc2cnn(-c3nc4ccccc4s3)c(=O)c2Cl)cc1	·	·	·	0.2	44.3*	52.2*	58.3*
Cc1ccc(Sc2nc([N+](=O)[O-])nn2C)cc1	·	·	·	-0.1	-2.6	·	·
Cc1noc(NS(=O)(=O)c2ccc(NC(=O)C34CC5CC(C3)CC(n3cnc(Br)n3)(C5)C4)cc2)c1C	·	·	·	0.3	5.7	·	·
Cc1ccc(C2CC(=O)Nc3cc4c(cc32)OCO4)o1 (stereo unspecified)	-16.7	5.4	-4.7	-1.7	34.4*	1.2	0.8
CCCCCc1c(C)c(C#N)c2nc3ccccc3n2c1-n1ccnc1C	6.2	1.0	1.2	-0.7	-9.7	·	·
CCN(CC)S(=O)(=O)c1ccc(Cl)c(C(=O)Nc2ccc(Cl)cc2[N+](=O)[O-])c1	·	·	·	-1.8	28.4*	19.7	11.8
COc1ccc(S(=O)(=O)C(C#N)c2nc3ccccc3nc2N2CCCCC2)cc1 (stereo unspecified)	-6.6	30.2	-0.4	-2.1	18.5	·	·
SMILES	S1P2 antag	Rev-RRE block	S1P2 agonist	GALR2 agonist	GALR2 blocker	GALR2 ant conf	BLA inh counter
COC(=O)/C(=N/Nc1ccccc1C)Sc1nnc(C(O)c2ccccc2)n1-c1ccccc1 (stereo unspecified)	·	·	·	-0.6	-5.4	·	·
CSCCC(Nc1ncnc2ccc(Br)cc12)C(=O)O (stereo unspecified)	-12.9	7.8	-4.9	-2.6	4.1	·	·
Cn1c(=O)c2c(nc(N/N=C/c3ccc(OC(=O)c4ccco4)cc3)n2Cc2ccccc2)n(C)c1=O	·	·	·	-0.4	2.2	·	·
N#C/C(=C\c1ccc(Sc2ccc(Cl)cc2)o1)c1nc2ccccc2[nH]1	·	·	·	0.1	31.9*	34.7*	28.8*
COc1cccc(/C=N/Nc2nc(N3CCCC3)nc(N3CCCC3)n2)c1O	-6.3	4.3	-10.3	-1.4	28.6*	17.2	2.5
CN(C(=S)NC1CCCCC1)C1(c2ccccc2Cl)CCCCC1=O (stereo unspecified)	·	·	·	-0.2	27.4*	33.7*	8.3
Cc1c(-c2ccccc2)oc2c(C(=O)OCC(=O)Nc3ccc(F)cc3)cccc2c1=O	·	·	·	-0.3	-10.4	·	·
COc1cc(-c2nn3c(COc4ccccc4)nnc3s2)cc(OC)c1OC	·	·	·	-0.6	11.3	·	·
COc1ccc(C(C)(C)C)cc1NC(=O)COC(=O)c1ncc(Cl)c(Cl)c1Cl	·	·	·	0.6	10.0	·	·
O=C(Nc1ccc(S(=O)(=O)N2CCOCC2)cc1)c1ccc(CN2CCc3ccccc3C2)cc1	84.6*	10.0	-6.5	-2.0	28.4*	45.8*	18.1
CN(C)c1ccc(NC(=O)CC(NCc2ccccn2)C(=O)O)cc1 (stereo unspecified)	·	·	·	-1.5	-2.7	·	·
Cc1cc(C)c(-n2nnnc2SC(C)C)c(C)c1	·	·	·	-1.1	-13.5	·	·
O=C(Cc1ccccc1)Nc1scc(-c2ccccc2)c1C(=O)N1CCOCC1	14.9	3.2	-9.7	-3.9	1.9	·	·
C[C@@H](C(=O)N[C@H](C(=O)O)c1ccccc1)n1nnc2ccccc2c1=O	·	·	·	-0.1	-0.4	·	·
COc1cc(OC)nc(-n2ncc(Br)c(Br)c2=O)n1	·	·	·	-2.3	102.8*	102.7*	105.1*
Cc1ccc2c(CSc3nc4nc(C)cc(C)n4n3)cc(=O)oc2c1	-34.1	-1.1	14.0	3.5	-10.6	·	·
O=C1/C(=C/c2ccco2)N=C(N2CCCCC2)N1c1ccccc1	·	·	·	0.5	8.0	·	·
O=S(=O)(Nc1cc(Sc2cccc3cccnc23)c(O)c2ccccc12)c1ccc(F)cc1	·	·	·	-2.3	33.6*	26.8	17.1
CCOC(=O)C1=C(Cc2ccc(OC)cc2)C(=O)c2ccccc2C1=O	33.5	-22.6	-14.2	-3.0	32.0*	20.4	16.7
Cc1ccc(NS(=O)(=O)c2ccc(CCC(=O)NC3CC3)cc2)cc1	-4.0	0.7	-2.7	-4.0	28.1*	10.0	11.5
COc1ccc(Nc2cc(C(=O)NCCCN3CCN(C)CC3)c3ccccc3n2)cc1	12.5	0.0	-3.5	-2.3	4.2	·	·
CC1CC(NC(=O)N(C)C)N(C)C(=O)N1 (stereo unspecified)	·	·	·	-2.3	0.4	·	·
COc1cc(OC)c(OC)cc1/C=C/C(=O)c1ccc(NS(=O)(=O)c2ccc(C)cc2)cc1	·	·	·	-0.8	31.4*	20.9	19.4
COC(=O)Nc1ccc2c(c1)N(C(=O)CCN1CCN3CCCC3C1)c1ccccc1CC2 (stereo unspecified)	·	·	·	-1.6	27.8*	15.7	6.2
Cc1ccc(NC(=O)CCc2ccc(S(=O)(=O)NC3CCCCC3)cc2)cc1	-4.8	8.1	-6.2	-2.1	14.0	·	·
CCN(CC)S(=O)(=O)c1cccc(NC(=O)c2cc(=O)[nH]c3ccccc23)c1	·	·	·	-0.2	7.3	·	·
